Results taken from ChEMBL document CHEMBL3784963, “Synthesis, cytotoxic activity evaluation and HQSAR study of novel isosteviol derivatives as potential anticancer agents” (Eur J Med Chem, 2016).

Experiments:
Type in all cases: functional, cell-based
[1] = Cytotoxicity against human HCT116 cells assessed as growth inhibition after 72 hrs by MTT assay; details: HCT-116, 72 h
Summary of the method: (§1)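 MTT cytotoxicity assay on three human cancer cell lines: HCT-116 (colon carcinoma), HGC-27 (gastric carcinoma) and JEKO-1 (mantle cell lymphoma).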

[2] = Cytotoxicity against human HGC27 cells assessed as growth inhibition after 72 hrs by MTT assay; details: HGC-27, 72 h; summary of the method: as §1
[3] = Cytotoxicity against human JeKo1 cells assessed as growth inhibition after 72 hrs by MTT assay; details: JeKo-1, 72 h; summary of the method: as §1

SMILES: CCOC(=O)[C@]1(C)CCC[C@@]2(C)[C@@H]3CC[C@@]4(C)C[C@]3(CC[C@@H]21)[C@H](CO)[C@H]4NC(=S)Nc1ccc(F)cc1
- IC50 [1]: 4.76 µM
- IC50 [2]: 4.92 µM
- IC50 [3]: 23.7 µM

SMILES: C=C[C@]12CC[C@H]3[C@@](C)(CCC[C@@]3(C)C(=O)OCC)[C@@H]1CC[C@](C)(CN=C=S)C2
- IC50 [1]: 4.14 µM
- IC50 [2]: 11.5 µM
- IC50 [3]: 5.43 µM

SMILES: C=C[C@]12CC[C@H]3[C@@](C)(CCC[C@@]3(C)C(=O)OCC)[C@@H]1CC[C@](C)(CNC(=S)Nc1ccccc1)C2
- IC50 [1]: 3.47 µM
- IC50 [2]: 6.69 µM
- IC50 [3]: 2.77 µM

SMILES: CCOC(=O)[C@]1(C)CCC[C@@]2(C)[C@@H]3CC[C@@]4(C)C[C@]3(CC[C@@H]21)[C@H](CO)[C@H]4NC(=S)Nc1cccc(C)c1
- IC50 [1]: 4.63 µM
- IC50 [2]: 4.36 µM
- IC50 [3]: 20.8 µM

SMILES: CCOC(=O)[C@]1(C)CCC[C@@]2(C)[C@@H]3CC[C@@]4(C)C[C@]3(CC[C@@H]21)[C@H](CO)[C@H]4NC(=S)Nc1ccccc1[N+](=O)[O-]
- IC50 [1]: 11.7 µM
- IC50 [2]: 22.8 µM
- IC50 [3]: 26.9 µM

SMILES: CCOC(=O)[C@]1(C)CCC[C@@]2(C)[C@@H]3CC[C@@]4(C)C[C@]3(CC[C@@H]21)[C@H](CO)[C@H]4NC(=S)Nc1cccc(Br)c1
- IC50 [1]: 4.17 µM
- IC50 [2]: 9.15 µM
- IC50 [3]: 27.3 µM

SMILES: CCOC(=O)[C@]1(C)CCC[C@@]2(C)[C@@H]3CC[C@@]4(C)C[C@]3(CC[C@@H]21)[C@H](CO)[C@@H]4N
- IC50 [1]: 4.9 µM
- IC50 [2]: 7.25 µM
- IC50 [3]: 2.47 µM

SMILES: CCOC(=O)[C@]1(C)CCC[C@@]2(C)[C@@H]3CC[C@@]4(C)C[C@]3(CC[C@@H]21)[C@H](CO)[C@H]4NC(C)=O
- IC50 [1]: 15.2 µM
- IC50 [2]: 18 µM
- IC50 [3]: 62 µM

SMILES: CCOC(=O)[C@]1(C)CCC[C@@]2(C)[C@@H]3CC[C@@]4(C)C[C@]3(CC[C@@H]21)C[C@H]4N=C=S
- IC50 [1]: 6.96 µM
- IC50 [2]: 11.6 µM
- IC50 [3]: 38.3 µM

SMILES: CCOC(=O)[C@]1(C)CCC[C@@]2(C)[C@@H]3CC[C@@]4(C)C[C@]3(CC[C@@H]21)[C@H](CO)[C@H]4NC(=S)Nc1ccc(OC)cc1
- IC50 [1]: 4.57 µM
- IC50 [2]: 7.72 µM
- IC50 [3]: 40.3 µM

SMILES: CCOC(=O)[C@]1(C)CCC[C@@]2(C)[C@@H]3CC[C@@]4(C)C[C@]3(CC[C@@H]21)[C@H](CO)[C@H]4NC(=S)Nc1cccc(Cl)c1
- IC50 [1]: 2.75 µM
- IC50 [2]: 5.46 µM
- IC50 [3]: 20.5 µM

SMILES: CCOC(=O)[C@]1(C)CCC[C@@]2(C)[C@@H]3CC[C@@]4(C)C[C@]3(CC[C@@H]21)C[C@H]4NC(=S)Nc1ccccc1
- IC50 [1]: 8.66 µM
- IC50 [2]: 13.8 µM
- IC50 [3]: 21.5 µM

SMILES: CCOC(=O)[C@]1(C)CCC[C@@]2(C)[C@@H]3CC[C@@]4(C)C[C@]3(CC[C@@H]21)[C@H](CO)[C@H]4NC(=S)Nc1ccc(C)cc1
- IC50 [1]: 5.62 µM
- IC50 [2]: 5.53 µM
- IC50 [3]: 30.2 µM

SMILES: CCOC(=O)[C@]1(C)CCC[C@@]2(C)[C@@H]3CC[C@@]4(C)C[C@]3(CC[C@@H]21)C[C@H]4NC(=S)NC1CCCCC1
- IC50 [1]: 82.6 µM
- IC50 [2]: 92.2 µM
- IC50 [3]: 94.8 µM

SMILES: CCOC(=O)[C@]1(C)CCC[C@@]2(C)[C@@H]3CC[C@@]4(C)C[C@]3(CC[C@@H]21)[C@H](CO)[C@H]4NC(=S)Nc1ccccc1
- IC50 [1]: 5.79 µM
- IC50 [2]: 5.16 µM
- IC50 [3]: 27.3 µM

SMILES: CCOC(=O)[C@]1(C)CCC[C@@]2(C)[C@@H]3CC[C@@]4(C)C[C@]3(CC[C@@H]21)[C@H](CO)[C@H]4NC(=S)Nc1ccccc1C
- IC50 [1]: 4.78 µM
- IC50 [2]: 5.04 µM
- IC50 [3]: 24.7 µM

SMILES: CCOC(=O)[C@]1(C)CCC[C@@]2(C)[C@@H]3CC[C@@]4(C)C[C@]3(CC[C@@H]21)C[C@H]4NC(=S)NNC(=O)c1ccccc1
- IC50 [1]: 15.1 µM
- IC50 [2]: 26.2 µM
- IC50 [3]: 56.8 µM

SMILES: CCOC(=O)[C@]1(C)CCC[C@@]2(C)[C@@H]3CC[C@@]4(C)C[C@]3(CC[C@@H]21)[C@H](CO)[C@H]4NC(=S)Nc1ccc([N+](=O)[O-])cc1
- IC50 [1]: 1.45 µM
- IC50 [2]: 2.35 µM
- IC50 [3]: 3.54 µM

SMILES: CCOC(=O)[C@]1(C)CCC[C@@]2(C)[C@@H]3CC[C@@]4(C)C[C@]3(CC[C@@H]21)[C@H](CO)[C@H]4N
- IC50 [1]: 4.89 µM
- IC50 [2]: 5.83 µM
- IC50 [3]: 3.54 µM

SMILES: CCOC(=O)[C@]1(C)CCC[C@@]2(C)[C@@H]3CC[C@@]4(C)C[C@]3(CC[C@@H]21)[C@H](CO)[C@H]4NC(=S)Nc1cccc([N+](=O)[O-])c1
- IC50 [1]: 1.88 µM
- IC50 [2]: 2.38 µM
- IC50 [3]: 5.26 µM

SMILES: CCOC(=O)[C@]1(C)CCC[C@@]2(C)[C@@H]3CC[C@@]4(C)C[C@]3(CC[C@@H]21)[C@H](CO)[C@H]4NC(=S)Nc1ccccc1Br
- IC50 [1]: 20.9 µM
- IC50 [2]: 15.6 µM
- IC50 [3]: 14 µM

SMILES: CCOC(=O)[C@]1(C)CCC[C@@]2(C)[C@@H]3CC[C@@]4(C)C[C@]3(CC[C@@H]21)[C@H](CO)[C@H]4NC(=S)Nc1cccc(F)c1
- IC50 [1]: 4.91 µM
- IC50 [2]: 4.98 µM
- IC50 [3]: 28.9 µM

SMILES: CCOC(=O)[C@]1(C)CCC[C@@]2(C)[C@@H]3CC[C@@]4(C)C[C@]3(CC[C@@H]21)[C@H](CO)[C@H]4NC(=S)Nc1cccc(OC)c1
- IC50 [1]: 3.84 µM
- IC50 [2]: 7.21 µM
- IC50 [3]: 31.9 µM

SMILES: CCOC(=O)[C@]1(C)CCC[C@@]2(C)[C@@H]3CC[C@@]4(C)C[C@]3(CC[C@@H]21)C[C@H]4N
- IC50 [1]: 5.08 µM
- IC50 [2]: 2.6 µM
- IC50 [3]: 2.2 µM

SMILES: CCOC(=O)[C@]1(C)CCC[C@@]2(C)[C@@H]3CC[C@@]4(C)C[C@]3(CC[C@@H]21)[C@H](CO)[C@H]4NC(=S)Nc1ccc(Br)cc1
- IC50 [1]: 2.21 µM
- IC50 [2]: 2.98 µM
- IC50 [3]: 6.73 µM

SMILES: CCOC(=O)[C@]1(C)CCC[C@@]2(C)[C@@H]3CC[C@@]4(C)C[C@]3(CC[C@@H]21)[C@H](CO)[C@H]4NC(=S)Nc1ccccc1Cl
- IC50 [1]: 7.23 µM
- IC50 [2]: 8.98 µM
- IC50 [3]: 40.7 µM

SMILES: CCOC(=O)[C@]1(C)CCC[C@@]2(C)[C@@H]3CC[C@@]4(C)C[C@]3(CC[C@@H]21)[C@H](COC(C)=O)[C@H]4NC(C)=O
- IC50 [1]: 20.1 µM
- IC50 [2]: 20.5 µM
- IC50 [3]: 60.6 µM

SMILES: CCOC(=O)[C@]1(C)CCC[C@@]2(C)[C@@H]3CC[C@@]4(C)C[C@]3(CC[C@@H]21)[C@H](CO)[C@H]4NC(=S)Nc1ccccc1F
- IC50 [1]: 4.85 µM
- IC50 [2]: 7.38 µM
- IC50 [3]: 35.7 µM

SMILES: CCOC(=O)[C@]1(C)CCC[C@@]2(C)[C@@H]3CC[C@@]4(C)C[C@]3(CC[C@@H]21)[C@H](CO)[C@H]4NC(=S)Nc1c(C)cccc1C
- IC50 [1]: 4.54 µM
- IC50 [2]: 8.9 µM
- IC50 [3]: 21.1 µM

SMILES: CCOC(=O)[C@]1(C)CCC[C@@]2(C)[C@@H]3CC[C@@]4(C)C[C@]3(CC[C@@H]21)[C@H](CO)[C@H]4NC(=S)Nc1ccccc1OC
- IC50 [1]: 5.4 µM
- IC50 [2]: 9.02 µM
- IC50 [3]: 28.3 µM

SMILES: CCOC(=O)[C@]1(C)CCC[C@@]2(C)[C@@H]3CC[C@@]4(C)C[C@]3(CC[C@@H]21)[C@H](CO)[C@H]4NC(=S)Nc1ccc(Cl)cc1
- IC50 [1]: 4.41 µM
- IC50 [2]: 3.33 µM
- IC50 [3]: 5.76 µM

SMILES: CCOC(=O)[C@]1(C)CCC[C@@]2(C)[C@@H]3CC[C@@]4(C)C[C@]3(CC[C@@H]21)[C@H](CO)[C@H]4NC(=S)Nc1ccc(Cl)cc1Cl
- IC50 [1]: 4.02 µM
- IC50 [2]: 4.78 µM
- IC50 [3]: 27.3 µM

SMILES: CCOC(=O)[C@]1(C)CCC[C@@]2(C)[C@@H]3CC[C@@]4(C)C[C@]3(CC[C@@H]21)[C@H](CO)[C@H]4N=C=S
- IC50 [1]: 4.45 µM
- IC50 [2]: 7.7 µM
- IC50 [3]: 30.1 µM

SMILES: CCOC(=O)[C@]1(C)CCC[C@@]2(C)[C@@H]3CC[C@@]4(C)C[C@]3(CC[C@@H]21)C[C@H]4NC(=S)N[C@@H](C)c1ccccc1
- IC50 [1]: 6.63 µM
- IC50 [2]: 18.2 µM
- IC50 [3]: 15.2 µM

SMILES: C=C[C@]12CC[C@H]3[C@@](C)(CCC[C@@]3(C)C(=O)OCC)[C@@H]1CC[C@](C)(CN)C2
- IC50 [1]: 2.46 µM
- IC50 [2]: 3.02 µM
- IC50 [3]: 2.16 µM

SMILES: C[C@@]12CC[C@@H]3[C@@](CC[C@H]4[C@@]3(C)CCC[C@@]4(C)C(=O)O)(CC1=O)C2 [ISOSTEVIOL]
- IC50 [1]: > 100 µM
- IC50 [2]: > 100 µM
- IC50 [3]: > 100 µM
